Results published in ChEMBL document CHEMBL1629712, “Design, synthesis and discovery of 5-hydroxyaurone derivatives as growth inhibitors against HUVEC and some cancer cell lines” (Eur J Med Chem, 2010).

How the values were obtained:
[1] = Selectivity ratio of CC50 for human CCC-HPF1 cells to IC50 for HUVEC; assay type: ADME, cell-based; settings: CCC-HPF1 cells versus HUVEC, read-out: Ratio CC50/IC50
A549 = assay: Antiproliferative activity against human A549 cells after 96 hrs by MTT assay; assay type: functional, cell-based; settings: A549, 96 h
How it was run: (§1)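 MTT viability. Seeding was 1000 cells/well for HUVEC, 1500 for MCF-7 and CCC-HPF-1, and 2000 for A549. After 20 h attachment, compound or carrier was added from 2% DMSO/PBS stocks (final DMSO 0.1%), in triplicate per concentration.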

MCF7 = assay: Antiproliferative activity against human MCF7 cells after 96 hrs by MTT assay; settings: MCF7, 96 h
[2] = Antiproliferative activity against human CCC-HPF1 cells after 96 hrs by MTT assay; assay type: cell-based; how it was run: as §1
HUVEC = assay: Antiangiogenic activity in HUVEC after 96 hrs by MTT assay; assay type: functional, cell-based; settings: Homo sapiens; how it was run: as §1

Row | IC50 (A549) [µM] | IC50 (MCF7) [µM] | Compound | selectivity ratio [1] | CC50 at 96 h [2] [µM] | IC50 (HUVEC) [µM]
1 | 18.7 | 10.1 | CN(C)c1ccc(/C=C2\Oc3ccc(O)cc3C2=O)cc1 | 20 | 25.1 | 1.35
2 | ≥ 50 | ≥ 50 | CO[C@@H]1[C@H](OC(=O)/C=C/C=C/C=C/C=C/C(=O)O)CC[C@]2(CO2)[C@H]1[C@@]1(C)O[C@@H]1CC=C(C)C [FUMAGILLIN] | – | – | 0.0089
